Laboratory results reported in ChEMBL document CHEMBL5696442, “Discovery of type II inhibitors of TGFβ-activated kinase 1 (TAK1) and mitogen-activated protein kinase kinase kinase kinase 2 (MAP4K2)” (J Med Chem, 2015).

Key:
Assay type in all cases: cell-based
[1] = molecular target: Tyrosine-protein kinase ABL2 (Homo sapiens, UniProt P42684); assay: Inhibition of ARG ACT labeling site in human A-375 cells at 5 uM by KiNativ Profiling analysis relative to control
Summary of the method: (§1)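 Intact A375 melanoma cells were treated with compound at 5 or 0.5 μM, then lysed. Lysate kinases were labeled with a lysine-reactive ATP or ADP-biotin probe (KiNativ). Inhibition is read as protection of each kinase labeling site from probe labeling.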

[2] = molecular target: TRAF2 and NCK-interacting protein kinase (Homo sapiens) (UniProt Q9UKE5); assay: Inhibition of ZC2 Lys2 labeling site in human A-375 cells at 0.5 uM by KiNativ Profiling analysis relative to control
TRAF2 and NCK-interacting protein kinase (Homo sapiens), sequence (Q9UKE5 whole entry, looked up): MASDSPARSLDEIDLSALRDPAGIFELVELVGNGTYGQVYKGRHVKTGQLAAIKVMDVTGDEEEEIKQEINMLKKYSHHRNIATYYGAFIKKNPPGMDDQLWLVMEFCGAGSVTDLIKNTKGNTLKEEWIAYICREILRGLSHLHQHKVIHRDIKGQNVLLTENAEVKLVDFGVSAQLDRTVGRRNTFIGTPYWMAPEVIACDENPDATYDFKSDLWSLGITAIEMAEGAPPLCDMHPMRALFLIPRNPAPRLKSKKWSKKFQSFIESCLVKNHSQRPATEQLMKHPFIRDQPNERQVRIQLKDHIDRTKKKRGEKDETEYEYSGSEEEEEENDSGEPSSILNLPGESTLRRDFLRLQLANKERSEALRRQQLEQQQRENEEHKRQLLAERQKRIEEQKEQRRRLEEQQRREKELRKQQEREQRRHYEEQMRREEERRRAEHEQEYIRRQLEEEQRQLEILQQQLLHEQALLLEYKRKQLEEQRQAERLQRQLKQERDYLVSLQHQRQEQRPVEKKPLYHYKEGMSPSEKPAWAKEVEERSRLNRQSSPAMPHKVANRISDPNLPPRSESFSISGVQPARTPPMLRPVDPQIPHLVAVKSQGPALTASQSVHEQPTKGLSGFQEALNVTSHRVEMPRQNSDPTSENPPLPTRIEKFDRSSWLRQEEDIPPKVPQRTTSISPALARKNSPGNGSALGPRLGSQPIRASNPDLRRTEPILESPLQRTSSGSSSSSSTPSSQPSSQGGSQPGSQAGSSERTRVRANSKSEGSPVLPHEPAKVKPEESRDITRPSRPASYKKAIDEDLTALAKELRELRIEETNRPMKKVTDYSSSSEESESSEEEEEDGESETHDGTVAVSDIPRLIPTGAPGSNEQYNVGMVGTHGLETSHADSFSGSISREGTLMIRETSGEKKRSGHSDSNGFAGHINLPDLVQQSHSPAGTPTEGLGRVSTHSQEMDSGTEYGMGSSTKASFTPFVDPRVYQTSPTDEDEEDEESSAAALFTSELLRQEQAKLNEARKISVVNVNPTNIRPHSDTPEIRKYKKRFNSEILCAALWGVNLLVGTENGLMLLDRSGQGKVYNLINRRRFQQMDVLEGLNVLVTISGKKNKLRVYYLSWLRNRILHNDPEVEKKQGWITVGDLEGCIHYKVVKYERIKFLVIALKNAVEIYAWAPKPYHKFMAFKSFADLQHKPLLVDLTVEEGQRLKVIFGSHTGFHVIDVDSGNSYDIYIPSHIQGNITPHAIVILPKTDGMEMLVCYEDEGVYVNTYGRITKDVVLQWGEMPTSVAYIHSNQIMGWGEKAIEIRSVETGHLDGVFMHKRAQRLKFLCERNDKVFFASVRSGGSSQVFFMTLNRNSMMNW

[3] = molecular target: TRAF2 and NCK-interacting protein kinase (Homo sapiens) (UniProt Q9UKE5); assay: Inhibition of ZC2/TNIK Lys1 labeling site in human A-375 cells at 0.5 uM by KiNativ Profiling analysis relative to control
[4] = molecular target: Cyclin-dependent kinase 6 (Homo sapiens) (UniProt Q00534); assay: Inhibition of CDK6 Lys2 labeling site in human A-375 cells at 5 uM by KiNativ Profiling analysis relative to control; summary of the method: as §1
Cyclin-dependent kinase 6 (Homo sapiens), sequence (Q00534 whole entry): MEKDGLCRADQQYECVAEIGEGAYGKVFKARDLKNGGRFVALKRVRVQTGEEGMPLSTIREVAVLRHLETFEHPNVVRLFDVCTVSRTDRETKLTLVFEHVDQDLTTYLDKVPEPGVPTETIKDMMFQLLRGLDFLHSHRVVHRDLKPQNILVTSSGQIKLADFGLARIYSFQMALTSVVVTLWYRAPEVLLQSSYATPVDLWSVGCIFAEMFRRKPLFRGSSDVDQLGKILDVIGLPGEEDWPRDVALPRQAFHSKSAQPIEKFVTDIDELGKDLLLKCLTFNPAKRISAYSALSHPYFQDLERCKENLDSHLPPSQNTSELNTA

[5] = molecular target: Serine/threonine-protein kinase 38 (Homo sapiens) (UniProt Q15208); assay: Inhibition of NDR1 Lys1 labeling site in human A-375 cells at 5 uM by KiNativ Profiling analysis relative to control
Serine/threonine-protein kinase 38 (Homo sapiens), sequence (Q15208 2-465 limits assumed): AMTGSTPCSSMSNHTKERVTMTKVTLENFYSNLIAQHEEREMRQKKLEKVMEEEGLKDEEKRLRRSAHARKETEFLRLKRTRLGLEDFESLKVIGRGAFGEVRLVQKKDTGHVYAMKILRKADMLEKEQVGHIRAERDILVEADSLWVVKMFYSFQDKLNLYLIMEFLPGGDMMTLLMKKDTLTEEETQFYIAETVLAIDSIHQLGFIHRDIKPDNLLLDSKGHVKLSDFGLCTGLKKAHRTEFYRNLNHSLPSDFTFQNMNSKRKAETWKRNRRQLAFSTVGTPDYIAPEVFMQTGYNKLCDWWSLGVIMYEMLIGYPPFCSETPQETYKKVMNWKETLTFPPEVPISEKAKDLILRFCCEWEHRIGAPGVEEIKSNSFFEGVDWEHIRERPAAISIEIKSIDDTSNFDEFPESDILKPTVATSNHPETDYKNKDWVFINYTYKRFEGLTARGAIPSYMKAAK

[6] = molecular target: T1, Serine/threonine-protein kinase Nek9 (Homo sapiens) (UniProt Q8TD19); assay: Inhibition of NEK9 Lys1 labeling site harbouring RTEDDSLVVWKEVDLTR in human A-375 cells at 5 uM by KiNativ Profiling analysis relative to control
T1 sequence (whole entry): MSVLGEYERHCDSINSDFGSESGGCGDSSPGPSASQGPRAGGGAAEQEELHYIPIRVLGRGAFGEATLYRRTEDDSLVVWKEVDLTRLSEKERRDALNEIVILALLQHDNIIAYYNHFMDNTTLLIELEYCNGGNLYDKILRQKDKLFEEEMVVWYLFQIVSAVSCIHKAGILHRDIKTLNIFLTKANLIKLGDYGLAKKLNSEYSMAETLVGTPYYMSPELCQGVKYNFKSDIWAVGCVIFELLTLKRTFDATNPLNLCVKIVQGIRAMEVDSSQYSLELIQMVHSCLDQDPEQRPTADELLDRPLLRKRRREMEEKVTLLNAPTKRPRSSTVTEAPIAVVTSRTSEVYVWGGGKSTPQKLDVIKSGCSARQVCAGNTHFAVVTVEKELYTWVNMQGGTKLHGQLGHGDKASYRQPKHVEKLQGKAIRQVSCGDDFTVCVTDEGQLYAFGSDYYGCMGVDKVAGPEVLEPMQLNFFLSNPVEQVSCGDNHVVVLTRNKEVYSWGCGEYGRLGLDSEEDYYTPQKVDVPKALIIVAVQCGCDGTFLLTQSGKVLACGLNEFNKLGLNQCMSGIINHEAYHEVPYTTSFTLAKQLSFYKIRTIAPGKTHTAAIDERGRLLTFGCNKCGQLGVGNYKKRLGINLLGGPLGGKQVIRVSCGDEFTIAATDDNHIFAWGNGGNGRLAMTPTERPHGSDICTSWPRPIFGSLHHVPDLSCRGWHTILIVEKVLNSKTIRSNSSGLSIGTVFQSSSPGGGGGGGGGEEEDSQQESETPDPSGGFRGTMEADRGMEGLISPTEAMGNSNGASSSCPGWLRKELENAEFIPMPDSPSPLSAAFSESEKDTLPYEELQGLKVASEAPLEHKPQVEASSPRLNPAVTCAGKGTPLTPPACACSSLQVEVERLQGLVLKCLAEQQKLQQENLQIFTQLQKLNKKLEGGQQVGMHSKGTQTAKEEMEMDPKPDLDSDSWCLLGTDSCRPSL

[7] = molecular target: T2, NUAK family SNF1-like kinase 2 (Homo sapiens) (UniProt Q9H093); assay: Inhibition of NuaK2 Lys1 labeling site in human A-375 cells at 0.5 uM by KiNativ Profiling analysis relative to control
T2 sequence (whole entry): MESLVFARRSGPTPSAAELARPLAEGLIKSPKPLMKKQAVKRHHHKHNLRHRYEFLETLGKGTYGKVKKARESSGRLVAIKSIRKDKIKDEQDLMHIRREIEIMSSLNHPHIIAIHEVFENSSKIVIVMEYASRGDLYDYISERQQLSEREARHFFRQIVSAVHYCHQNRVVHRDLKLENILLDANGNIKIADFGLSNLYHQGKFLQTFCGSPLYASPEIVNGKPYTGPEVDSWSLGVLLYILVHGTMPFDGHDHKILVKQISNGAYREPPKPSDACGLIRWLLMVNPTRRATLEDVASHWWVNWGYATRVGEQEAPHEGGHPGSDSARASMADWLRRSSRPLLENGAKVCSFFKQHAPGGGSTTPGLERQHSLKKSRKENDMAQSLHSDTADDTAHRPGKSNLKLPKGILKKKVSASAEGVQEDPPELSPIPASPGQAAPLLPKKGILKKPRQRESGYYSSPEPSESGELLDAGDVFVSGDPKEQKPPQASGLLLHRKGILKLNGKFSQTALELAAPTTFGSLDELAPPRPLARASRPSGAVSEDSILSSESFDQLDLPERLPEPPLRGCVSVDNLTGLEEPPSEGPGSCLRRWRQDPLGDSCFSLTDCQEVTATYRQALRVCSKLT

[8] = molecular target: Cyclin-dependent kinase 18 (Homo sapiens) (UniProt Q07002); assay: Inhibition of PCTAIRE3 Lys1 labeling site harbouring SKLTENLVALKEIRLEHEEGAPCTAIR in human A-375 cells at 0.5 uM by KiNativ Profiling analysis relative to control
Cyclin-dependent kinase 18 (Homo sapiens), sequence (Q07002 whole entry): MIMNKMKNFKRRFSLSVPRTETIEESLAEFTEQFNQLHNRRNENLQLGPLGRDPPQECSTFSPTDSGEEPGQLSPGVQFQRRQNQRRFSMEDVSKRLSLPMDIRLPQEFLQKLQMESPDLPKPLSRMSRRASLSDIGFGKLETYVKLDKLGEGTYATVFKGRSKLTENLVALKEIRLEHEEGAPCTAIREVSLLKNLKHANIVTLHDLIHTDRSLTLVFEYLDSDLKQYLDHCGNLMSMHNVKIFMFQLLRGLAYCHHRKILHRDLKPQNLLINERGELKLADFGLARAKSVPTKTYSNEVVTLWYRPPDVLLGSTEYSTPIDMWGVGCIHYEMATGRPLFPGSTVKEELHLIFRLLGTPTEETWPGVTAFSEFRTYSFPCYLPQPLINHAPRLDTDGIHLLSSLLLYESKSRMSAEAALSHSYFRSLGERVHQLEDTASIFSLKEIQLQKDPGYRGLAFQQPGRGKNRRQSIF
Summary of the method: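 Live A375 melanoma cells were treated with compound at 5 or 0.5 μM, then lysed. Lysates were labeled with a lysine-reactive ATP or ADP-biotin probe. Read-out was the compound's protection of kinase labeling sites from probe labeling (KiNativ).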

[9] = molecular target: RAC-alpha serine/threonine-protein kinase (Homo sapiens) (UniProt P31749); assay: Inhibition of AKT1 ATP Loop labeling site in human A-375 cells at 0.05 uM by KiNativ Profiling analysis relative to control
RAC-alpha serine/threonine-protein kinase (Homo sapiens), sequence (P31749 whole entry): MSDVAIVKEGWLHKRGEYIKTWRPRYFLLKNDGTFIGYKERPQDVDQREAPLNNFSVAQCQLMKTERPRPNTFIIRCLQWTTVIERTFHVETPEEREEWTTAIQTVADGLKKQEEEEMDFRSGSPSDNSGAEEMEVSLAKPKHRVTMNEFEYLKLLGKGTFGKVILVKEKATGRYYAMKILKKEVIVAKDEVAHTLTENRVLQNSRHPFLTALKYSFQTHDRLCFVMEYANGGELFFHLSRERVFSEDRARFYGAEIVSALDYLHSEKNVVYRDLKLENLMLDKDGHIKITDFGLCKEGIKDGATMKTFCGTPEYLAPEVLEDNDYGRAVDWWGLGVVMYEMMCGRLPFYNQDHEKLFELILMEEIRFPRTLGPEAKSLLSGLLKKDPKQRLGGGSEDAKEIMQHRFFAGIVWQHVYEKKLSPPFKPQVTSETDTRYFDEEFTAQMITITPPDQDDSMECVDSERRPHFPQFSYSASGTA

[10] = molecular target: Receptor tyrosine-protein kinase erbB-3 (Homo sapiens) (UniProt P21860); assay: Inhibition of HER3/ErbB3 ACT labeling site in human A-375 cells at 0.05 uM by KiNativ Profiling analysis relative to control
Receptor tyrosine-protein kinase erbB-3 (Homo sapiens), sequence (P21860 whole entry): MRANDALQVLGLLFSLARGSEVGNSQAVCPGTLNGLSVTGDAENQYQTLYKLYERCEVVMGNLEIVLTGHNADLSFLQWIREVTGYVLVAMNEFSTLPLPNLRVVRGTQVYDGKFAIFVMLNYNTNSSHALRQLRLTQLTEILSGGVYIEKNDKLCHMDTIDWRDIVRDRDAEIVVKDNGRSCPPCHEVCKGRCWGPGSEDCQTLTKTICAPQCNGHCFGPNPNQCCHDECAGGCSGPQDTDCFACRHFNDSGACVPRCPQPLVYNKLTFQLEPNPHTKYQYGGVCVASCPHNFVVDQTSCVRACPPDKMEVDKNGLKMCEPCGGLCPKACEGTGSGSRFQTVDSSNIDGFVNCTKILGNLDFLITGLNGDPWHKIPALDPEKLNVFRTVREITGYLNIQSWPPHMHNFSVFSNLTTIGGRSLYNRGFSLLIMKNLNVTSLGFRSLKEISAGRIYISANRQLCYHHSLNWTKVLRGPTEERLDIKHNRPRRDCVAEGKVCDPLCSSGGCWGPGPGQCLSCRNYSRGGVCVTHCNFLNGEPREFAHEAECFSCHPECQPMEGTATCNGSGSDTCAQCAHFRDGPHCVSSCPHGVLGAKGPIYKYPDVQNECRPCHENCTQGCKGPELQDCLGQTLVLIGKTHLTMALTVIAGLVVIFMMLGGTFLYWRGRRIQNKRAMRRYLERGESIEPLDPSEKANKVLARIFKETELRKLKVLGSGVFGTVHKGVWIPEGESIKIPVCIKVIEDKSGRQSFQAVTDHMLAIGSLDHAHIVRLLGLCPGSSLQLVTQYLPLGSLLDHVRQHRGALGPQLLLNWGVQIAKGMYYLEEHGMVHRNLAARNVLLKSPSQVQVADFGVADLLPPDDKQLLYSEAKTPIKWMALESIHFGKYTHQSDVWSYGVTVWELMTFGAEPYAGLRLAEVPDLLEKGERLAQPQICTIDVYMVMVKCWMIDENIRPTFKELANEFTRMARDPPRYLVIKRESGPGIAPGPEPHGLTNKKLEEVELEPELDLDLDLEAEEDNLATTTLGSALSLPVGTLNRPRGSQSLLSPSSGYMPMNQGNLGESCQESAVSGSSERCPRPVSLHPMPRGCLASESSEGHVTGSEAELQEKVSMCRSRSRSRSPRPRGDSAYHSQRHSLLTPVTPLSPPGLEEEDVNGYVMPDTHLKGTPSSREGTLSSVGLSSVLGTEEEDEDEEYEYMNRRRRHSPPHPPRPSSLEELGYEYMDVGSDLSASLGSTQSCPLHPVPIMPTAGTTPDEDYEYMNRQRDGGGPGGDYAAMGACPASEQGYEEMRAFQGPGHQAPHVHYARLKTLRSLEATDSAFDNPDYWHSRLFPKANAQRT

| SMILES | inhibition [1] [%] | inhibition [2] [%] | inhibition [3] [%] | inhibition [4] [%] | inhibition [5] [%] | inhibition [6] [%] | inhibition [7] [%] | inhibition [8] [%] | inhibition [9] [%] | inhibition [10] [%] |
| --- | --- | --- | --- | --- | --- | --- | --- | --- | --- | --- |
| CCN1CCN(Cc2ccc(NC(=O)c3ccc(C)c(/C=C/c4cnc5[nH]ccc5c4OC)c3)cc2C(F)(F)F)CC1 | > 98 | 48.1 | 74.9 | -2.3 | 3.3 | 21 | 6.4 | 2.4 | 9.8 | 11.2 |
| CCN1CCN(Cc2ccc(NC(=O)c3ccc(C)c(Oc4ccnc5[nH]ccc45)c3)cc2C(F)(F)F)CC1 | > 98 | 70.8 | 77.9 | 6.8 | -0.8 | -3.9 | 9.4 | 6.9 | -7.9 | 4.1 |
